56 sequences from the array DNA melting data of Ke et al. (doi:10.1101/2024.01.08.574731) can be followed below.

Series [1] in a line: folding enthalpy; higher = less favourable; fluorescence melt of hairpins on a sequencing array, two-state fit. The settings on record: sodium 0.088 M. An outline of the steps: (§1)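 To match UV melts, fitted temperatures were raised by 9.35 °C. These fits were bootstrapped two-state models that gave melting temperature and folding enthalpy, combined by inverse variance over four replicates. The input was normalised Cy3 fluorescence of library hairpins with annealed Cy3 and quencher oligos on a sequenced MiSeq flow cell, imaged in 50 mM Na-HEPES pH 8.0, 25 mM NaCl in 2.5 °C steps up to 60 °C.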

Series [2] can be described thus: melting temperature; fluorescence melt of hairpins on a sequencing array, two-state fit, raised by 9.35 °C to match UV melts. The settings on record: sodium 0.088 M. In a few lines:
as §1

Regarding GCCAAAGAAATTTGGC ((((((....)))))), the folding enthalpy in series [1] was -34.6 kcal/mol. For the same sequence, in series [2], the Tm came to 54 °C.
On the same counts, the results for GGGTGAGGAAACTCGCCC (((.(((....))).))) are -34 kcal/mol and 57.4 °C.
On the same counts, the results for GGCAAGCCGAAAGGCGCC (((..(((....)))))) are -14.4 kcal/mol and 59.8 °C.
On the same counts, the results for GCGTGAGACGC ((((...)))) are -18.8 kcal/mol and 51 °C.
Regarding GACCCAGGAAACCAGGTC ((((..(....)..)))), in series [1], the folding enthalpy was -24.3 kcal/mol. Moreover, in series [2], the Tm worked out at 34 °C.
On the same counts, the results for GTGGCCGAAAGGCCTCAC ((((((....)))..))) are -7.49 kcal/mol and 40.4 °C.
On the same counts, the results for GATCAGGTTGCTGATC ((((((....)))))) are -46.3 kcal/mol and 51.2 °C.
On the same counts, the results for GATCGAAATTTCGATC ((((((....)))))) are -41.2 kcal/mol and 53.7 °C.
For the sequence GTATATCCGAAAGGATAC (((..(((....)))))), in series [1], the folding enthalpy is -12.4 kcal/mol. In series [2], the Tm is 34.7 °C.
On the same counts, the results for GATCAATGTTTTGATC ((((((....)))))) are -29.4 kcal/mol and 47 °C.
On the same counts, the results for GATCTCTCTGAGATC ((((((...)))))) are -37.5 kcal/mol and 55.4 °C.
With GCCATCGAAAGATAGGGC ((((((....)))..))), the folding enthalpy in series [1] is -27.4 kcal/mol. Moreover, the Tm in series [2] was determined as 44.6 °C.
On the same counts, the results for GGGCAATCGAAAGATCCC (((..(((....)))))) are -21.5 kcal/mol and 34 °C.
On the same counts, the results for GCGATTATCGC ((((...)))) are -20.9 kcal/mol and 49 °C.
On the same counts, the results for GTCATGGCGAAAGCCGAC (((..(((....)))))) are -13.4 kcal/mol and 42.6 °C.
For the sequence GATCATGGCAATGATC ((((((....)))))), the folding enthalpy in series [1] is -41.9 kcal/mol. In series [2], the Tm is 56.7 °C.
On the same counts, the results for GTACTCCGAAAGGATAC (((.(((....)))))) are -21.6 kcal/mol and 36.9 °C.
On the same counts, the results for GATCTCCGGAGAGATC ((((((....)))))) are -39.4 kcal/mol and 52.7 °C.
On the same counts, the results for GCACTACCGAAAGGTTGC (((..(((....)))))) are -15.9 kcal/mol and 39.6 °C.
For GCTTGAGGAAACTCAAGC (((((((....))))))), in series [1], the folding enthalpy was -41.9 kcal/mol. The Tm in series [2] was 62.8 °C.
On the same counts, the results for GTCTCCGAAAGGACTGAC ((((((....)))..))) are -14.6 kcal/mol and 34.4 °C.
On the same counts, the results for GATCCTATTAAGGATC ((((((....)))))) are -44.9 kcal/mol and 52.2 °C.
On the same counts, the results for GTTACCGGAAACGATAAC ((((.((....)).)))) are -26.6 kcal/mol and 36.1 °C.
As for GATCGATTATCGATC ((((((...)))))), in series [1], the folding enthalpy was -38.5 kcal/mol. For the same sequence, the Tm in series [2] was found to be 52.7 °C.
GTAGGCGAAAGCCCCTAC ((((((....)))..))): in series [1], the folding enthalpy was -7.29 kcal/mol. Moreover, in series [2], the Tm was determined as 23.7 °C.
Consider GTAGAGGGAAACCTCTAC (((((((....))))))), for which the folding enthalpy in series [1] is -54.2 kcal/mol. The Tm in series [2] is 55.8 °C.
On the same counts, the results for GGGTGAACGAAAGTTCCC (((..(((....)))))) are -14.9 kcal/mol and 50.1 °C.
GGGAACGAAAGTTACCC ((((((....))).))): the folding enthalpy in series [1] was -30 kcal/mol. Besides, the Tm in series [2] was determined as 53.8 °C.
On the same counts, the results for GGATTGGGAAACCAATCC (((((((....))))))) are -48.6 kcal/mol and 60.2 °C.
On the same counts, the results for TCCTCGAAAGAGGA (((((....))))) are -17.6 kcal/mol and 52.7 °C.
On the same counts, the results for GGATACACGAAAGTGTCC (((..(((....)))))) are -12 kcal/mol and 35.9 °C.
As for TCTTGGAAACAAGA (((((....))))), in series [1], the folding enthalpy is -11.1 kcal/mol. In series [2], the Tm stood at 35.7 °C.
On the same counts, the results for GATCATCGGATGATC ((((((...)))))) are -36.9 kcal/mol and 45.9 °C.
For GATCACCTAGGTGATC ((((((....)))))), in series [1], the folding enthalpy is -41.5 kcal/mol. For the same sequence, in series [2], the Tm is 59.7 °C.
In the case of GCGGCCGAAAGGCCCCGC ((((((....)))..))), the folding enthalpy in series [1] is -10.3 kcal/mol. Moreover, in series [2], the Tm was 48.1 °C.
On the same counts, the results for GATCACGACGGTGATC ((((((....)))))) are -37.8 kcal/mol and 59.8 °C.
On the same counts, the results for GTATATCGAAAGATTTAC (((.(((....))).))) are -21.8 kcal/mol and 36.4 °C.
On to GGCACCGGAAACAGCGCC (((.(.(....).).))), for which the folding enthalpy in series [1] is -22.1 kcal/mol. In addition, the Tm in series [2] is 34.5 °C.
For the sequence GTCTAGACGAAAGTCGAC (((..(((....)))))), the folding enthalpy in series [1] is -13.1 kcal/mol. Also, the Tm in series [2] is 39.6 °C.
On the same counts, the results for GCGGCAGGAAACCACCGC ((((..(....)..)))) are -25.9 kcal/mol and 45.2 °C.
On the same counts, the results for GAGAGCGAAAGCTGCTC ((((((....))).))) are -14 kcal/mol and 47 °C.
Regarding GTACTTGGAAACGAGTAC (((((.(....).))))), in series [1], the folding enthalpy is -33.6 kcal/mol. The Tm in series [2] was 44.2 °C.
As for CGCAGCGGAAACGCCGCG (((.(((....))).))), in series [1], the folding enthalpy was -34 kcal/mol. For the same sequence, the Tm in series [2] was determined as 58 °C.
On the same counts, the results for GTGCGCGAAAGCGAGCAC ((((((....)))..))) are -25.5 kcal/mol and 57.7 °C.
On the same counts, the results for GGTCCGCGAAAGCGTACC (((.(((....))).))) are -27.2 kcal/mol and 54.1 °C.
On the same counts, the results for GCGTTGATACGC ((((....)))) are -23.1 kcal/mol and 53.1 °C.
Take GATCTCTCATGAGATC ((((((....)))))): the folding enthalpy in series [1] is -44.1 kcal/mol. For the same sequence, the Tm in series [2] is 52.3 °C.
On the same counts, the results for GCAAAGCGAAAGCATGGC ((.(.((....)).).)) are -10.3 kcal/mol and 38.3 °C.
On the same counts, the results for GCAGTGCGAAAGCAACGC ((..(((....)))..)) are -15.1 kcal/mol and 58.7 °C.
On to GCCAGCGGAAACACTGGC (((((.(....).))))), for which, in series [1], the folding enthalpy was -39.2 kcal/mol. Besides, the Tm in series [2] came to 52.8 °C.
Take GTACAGGGAAACCCGTAC ((((.((....)).)))): the folding enthalpy in series [1] was -24.8 kcal/mol. Moreover, the Tm in series [2] worked out at 43.4 °C.
On the same counts, the results for GAGCAGGGAAACCCGCTC ((((.((....)).)))) are -34.2 kcal/mol and 51.4 °C.
On the same counts, the results for GATCAAAAGTTTGATC ((((((....)))))) are -27.7 kcal/mol and 42.4 °C.
GGTGACGGAAACGTTGCC ((..(((....)))..)): the folding enthalpy in series [1] was -34.3 kcal/mol. For the same sequence, the Tm in series [2] amounted to 48.1 °C.
On the same counts, the results for GTATGCGAAAGCAGCTAC ((((((....)))..))) are -13.4 kcal/mol and 32.8 °C.
For GCATGGGGAAACCCGTGC (((.(((....))).))), in series [1], the folding enthalpy is -47.5 kcal/mol. The Tm in series [2] was 58.7 °C.
